Source: PubChem
APP 5'UTR act: activates APP 5'UTR luciferase reporter | SH-SY5Y APP 5'UTR luciferase reporter, luminescence; zero percent = DMSO vehicle wells | AID 1276 | hit rate 1% among 190,000 | activation, % at 2 µM;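 active = activation above a set limit, based on mean plus 3 SD of controls, cut at about 140% in these data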
STAT1 activator: activators of IFN-gamma induced STAT1 signaling; hit rate 2.6% among 200,000; NIH 3T3 STAT1-luciferase reporter, luminescence; 100% = IFN-gamma alone, no compound; activation (% of control), % at 5.5 µM;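 active = activation above the screen-wide mean activation plus 3 SD, cut at about 130% in these data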;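 note: raw ratio to IFN-gamma control signal so 100% means no change and 0% no light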
FLuc inhib CS: inhibits firefly luciferase, flagging false hits in luciferase inhibition screens | P08659 | ATPLite firefly luciferase biochemical luminescence, 10 min | inhibition, % at 10 µM | hit rate 1.5% among 200,000 | AID 1006;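 active = inhibition above about 50% when tested at 10 µM, limit read from the data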
Target sequence (P08659 whole entry, looked up): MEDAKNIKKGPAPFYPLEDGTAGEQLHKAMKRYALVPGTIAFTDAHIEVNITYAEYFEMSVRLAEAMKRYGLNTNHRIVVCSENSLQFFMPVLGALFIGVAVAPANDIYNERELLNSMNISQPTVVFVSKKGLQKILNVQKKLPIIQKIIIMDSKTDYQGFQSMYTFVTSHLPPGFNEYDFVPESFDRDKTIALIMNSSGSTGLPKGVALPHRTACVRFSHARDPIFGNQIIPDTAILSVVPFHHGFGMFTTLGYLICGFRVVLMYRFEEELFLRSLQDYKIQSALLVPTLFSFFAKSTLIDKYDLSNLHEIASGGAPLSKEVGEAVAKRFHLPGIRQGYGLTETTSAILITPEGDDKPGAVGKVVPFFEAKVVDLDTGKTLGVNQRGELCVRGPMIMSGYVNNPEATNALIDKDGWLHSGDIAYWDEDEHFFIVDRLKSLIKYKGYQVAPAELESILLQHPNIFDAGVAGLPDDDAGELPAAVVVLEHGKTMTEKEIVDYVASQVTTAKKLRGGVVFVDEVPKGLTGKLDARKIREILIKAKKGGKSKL
NF-kB expr up: NF-kB expression increase, human neuronal cells; NF-kB reporter expression; hits give high values; fold change at 12.5 µM; hit rate 1.6% among 190,000; AID 1239; in the data active = fold change above about 3.3
FLuc act counter: affects firefly luciferase, flagging false hits in luciferase stimulation screens; activation factor at 10 µM; P08659; ATPlite luciferase biochemical, luminescence, 10 min; 0 = ATP-free wells, 1 = DMSO control; AID 1027; 200,000 tested, under 10 active;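 active = luciferase activation factor, scaled between plate controls, of at least 2 with compound at 10 µM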
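System: luciferase plus luciferin reagent, cell-free; medium: PBS as buffer for the ATP substrate; dosing: test compounds dosed from 2 mM stocks in 100% DMSO; timing: 10 min post-reagent at room temperature; measured by: luminescence measurement of luciferase light output; evaluation: luciferase activation, seen as luminescence increase over controls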
Active calls of the source: *; nt = not tested or not shown. Shown are actives, neighbours in structure and some others; about 4.1% of the full set was active somewhere.

SMILES	APP 5'UTR act	STAT1 activator	FLuc inhib CS	NF-kB expr up	FLuc act counter
O=C(NCCc1ccc(F)cc1)c1ccc([N+](=O)[O-])cc1	96	137*	19	2.2	0.8
O=C(CCNC(=O)c1ccc(Cl)cc1)Nc1c(F)c(F)cc(F)c1F	-14	87	-8	1.2	1.1
Cc1ccc(N/C=C(/C#N)c2ccsc2)cc1	64	134*	1	2.3	1
O=C(Nc1nonc1-c1ccc(Cl)cc1)c1ccccc1	0	99	-7	1.3	1.1
CCCn1c(SCC(=O)N2CCCc3ccccc32)nnc1-c1ccccn1	-18	102	-7	1.2	1.1
O=C1/C(=C\c2cccs2)Sc2ccc3ccccc3c21	178*	105	54*	1.1	0.5
CCOC(=O)c1sc(=NC(=O)c2cc(OC)c(OC)c(OC)c2)n(C)c1C	-9	99	-6	1.1	1.1
CCC(=O)Oc1ccc(-c2nc(-c3cccnc3)no2)cc1	82	118	61*	2.8	0.4
CC(C)C(=O)NC(=S)Nc1ccc(S(=O)(=O)N(C)Cc2ccccc2)cc1	1	104	-5	0.97	1.1
CCc1nnc(NC(=O)CSc2ncnc3scc(-c4ccc(C)cc4)c23)s1	-7	88	-6	1.1	1.1
O=C(Nc1ccc(OC(F)(F)F)cc1)C1=NCCN1	17	115	63*	1.7	0.4
Cc1ccc(S(=O)(=O)Nc2nc3ccccc3s2)cc1	8	96	-6	0.91	1.1
O=C(N/N=C/c1ccc[nH]1)c1ccccc1O	40	93	62*	1.3	0.4
O=C(Nc1cccc(F)c1)c1ccc2c(c1)OCO2	62	118	30	3.5*	0.7
C=C(C)CNC(=O)CCc1nnc(Cc2cccc(C(F)(F)F)c2)o1	57	140*	-7	2.7	1.1
Cc1cc(C2=NNC(=NC3CC3)SC2)c(C)n1-c1ccccc1	-76	17	97*	0.13	0
Oc1cccc(-c2nc3c4c(ncn3n2)-c2ccccc2CC42CCCC2)c1	1	100	-6	0.98	1.1
O=C(Nc1ccc([N+](=O)[O-])cn1)c1ccc2c(c1)OCO2	74	135*	-4	2.5	1
CCOC(=O)Cc1csc(N/C(=N/S(=O)(=O)c2cc(Br)ccc2OCC)c2ccccc2)n1	10	109	-5	1	1.1
Clc1ccc(-n2ncc3c(NCCCn4ccnc4)ncnc32)cc1	-11	124	5	1.9	1
O=C(Nc1ccc2c(c1)OCCO2)Nc1ccc2c(c1)OCO2	174*	72	93*	6.6*	0.1
N/C(=N\OC(=O)c1ccccc1[N+](=O)[O-])c1ccccn1	104	94	69*	3.9*	0.3
O=S(=O)(NC1=NCCC1)c1cccc(NC(=S)NCCc2ccccc2)c1	10	107	-7	1.1	1.1
Cc1cccc(NC(=S)NCCc2ccc3c(c2)OCCO3)c1C	17	110	-10	0.92	1.1
COc1ccc(OC(=O)c2cc3ccccc3o2)cc1	-4	99	57*	1.1	0.4
SMILES	APP 5'UTR act	STAT1 activator	FLuc inhib CS	NF-kB expr up	FLuc act counter
CCOC(=O)N1CCC(NC(=O)C2CCN(S(=O)(=O)c3c(C)noc3C)CC2)CC1	9	99	-2	1.3	1
O=C(NCC1OCCc2ccccc21)c1cc(COc2c(F)cccc2F)on1 (stereo not drawn)	4	114	-8	1.4	1.1
CCOc1ccc(C(=O)NCCc2ccccc2)cc1	123	96	73*	3.6*	0.3
Cc1ccnc(N2C(=O)c3cccc4c([N+](=O)[O-])ccc(c34)C2=O)c1	-37	89	-3	4.7*	1
COc1ccc(/C(N)=N/OC(=O)c2cccc([N+](=O)[O-])c2)cc1	11	103	13	2.1	0.9
CN(C)c1ccc(C(=O)c2ccc(N(C)C)c3ccccc23)cc1	-95	139*	-6	5.2*	1.1
CCOc1ccc(OCc2cccc(C(=O)N3CCCCCC3)c2)cc1	113	34	67*	2.5	0.3
N/C(=N\OC(=O)c1cc(-c2ccccc2)nc2ccccc12)c1ccccn1	11	101	13	0.91	0.9
C#CCOCCOCCOCCNc1nc(N2CCN(C(=O)C([C@@H](C)CC)n3cc(C(N)Cc4ccc(O)cc4)nn3)CC2)nc(N2CCN(C(=O)[C@H](CCC(=O)O)n3cc(C(N)Cc4ccc(O)cc4)nn3)CC2)n1 (stereo partly drawn)	-2	104	-6	0.9	1.1
Nc1nnc(SCC(=O)c2ccc3c(c2)NC(=O)CO3)s1	5	108	-4	nt	1
COc1ccc(N/C=C\C(=O)c2ccc3c(c2)OCO3)cc1	75	112	89*	8.4*	0.1
CCN1C(=O)C(=O)N(CC(=O)Nc2ccccc2Oc2ccccc2)C1=O	-8	100	-1	0.89	1
COc1cc([N+](=O)[O-])ccc1NC(=O)CN1CCOCC1	16	95	-3	1	1
CCN(C(=O)c1cc2ccccc2oc1=O)c1ccccc1	105	124	6	4.7*	0.9
Cc1cc(-c2ccccc2)nn1-c1nc2c(c(=O)[nH]c(=O)n2C)n1C	22	95	-5	1.3	1.1
Cn1cccc1/C=N/N1CCN(c2ccccn2)CC1	10	107	2	0.97	1
CCOc1ccc(N/C=C\C(=O)c2ccc3c(c2)OCO3)cc1	-8	131*	nt	2.3	nt
Cc1ccc(C=C2C(=O)c3ccccc3C2=O)s1	26	111	75*	1.2	0.3
COc1ccc(-n2ncc3c(N4CCN(c5cc(C)ccc5C)CC4)ncnc32)cc1	-3	104	-4	1.1	1
Cc1cccc(C(=O)Nc2ccccc2SCC(=O)Nc2ccc(C)c(Cl)c2)c1	-4	100	-4	1.6	1
O=C(Nc1ccc(Cl)cc1)N1CCC(c2ccccc2)C1 (stereo not drawn)	169*	146*	64*	6.2*	0.4
O=C(NC1CCCCCC1)c1c2c(nc3ccccc13)CCN(Cc1ccccc1)C2	13	96	-5	0.33	1.1
Cc1onc(-c2ccccc2)c1C(=O)Nc1nc2c(s1)CCCC2	nt	111	-5	0.57	1.1
CCc1nnc(NC(=O)CSc2nc3cc4c(cc3cc2CC)OCCO4)s1	-4	105	-4	3.5*	1
COc1ccc(OCC(=O)Nc2cccc(-c3nc4ccccc4o3)c2)cc1	113	148*	15	1.8	0.9
SMILES	APP 5'UTR act	STAT1 activator	FLuc inhib CS	NF-kB expr up	FLuc act counter
CCO[C@H]1OC(C(=O)N2CCCCCCC2)=C[C@@H](C)[C@@H]1CCCO	8	93	-5	1.1	1
CSc1ccc(/C=C/C(=O)c2ccc(NC(C)=O)cc2)cc1	7	93	9	0.89	0.9
COc1cc(OC)cc(C(=O)Nn2cc(C(=O)Nc3ccc(F)cc3F)c3ccccc3c2=O)c1	-10	101	-5	0.84	1
CC(C)N=c1scc(-c2ccco2)n1/N=C/c1ccc(O)c(O)c1	2	108	32	9.6*	0.7
COc1ccc(-c2cc(C(=O)O)c3ccccc3n2)c(OC)c1	-8	98	0	1.2	1
O=C(Oc1ccccc1)c1ccc(NC(=O)c2ccco2)cc1	2	136*	11	1.4	0.9
